Assays:
Type in all cases: functional
Rattus norvegicus [1] = test: Average turns of rat / 1st 15 min at intraperitoneal dosage of 1.0 mg/kg
Rattus norvegicus [2] = test: (§1) Tested for lowering of serum prolactin level in reserpinized rat after i.p. administration at dosage of 0.05 mg/kg; conditions: route intraperitoneal
Rattus norvegicus [3] = test: Percentage of lesioned rats exhibiting contralateral turning after intraperitoneal dosage of 1.0 mg/kg
Method in brief: (§2)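 Rats with unilateral 6-hydroxydopamine nigrostriatal lesions dosed i.p.; contralateral rotation scored as % of rats turning and average turns during first 15 min after turning began; 6-10 rats per group. Method of Ungerstedt and Arbuthnot.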

Rattus norvegicus [4] = test: (§3) Control Serum prolactin level in reserpinized rat after i.p. administration at dosage of 0.05 mg/kg; conditions: route intraperitoneal
Rattus norvegicus [5] = organism: Rattus norvegicus; test: animal or person; conditions: ip, route intraperitoneal
Rattus norvegicus [6] = test: (§4) Dopaminergic activity causing prolactin inhibition in reserpinized rat after i.p. administration at dosage of 5.0 mg/kg; conditions: ip, route intraperitoneal
Rattus norvegicus [7] = test: Tested for average turns of rat / 1st 15 min at intraperitoneal dosage of 0.05 mg/kg
Method in brief: (§5)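 Rats with unilateral 6-hydroxydopamine nigrostriatal lesions dosed intraperitoneally; contralateral rotation scored as percentage of rats turning and average turns counted over first 15 min after turning began; 6-10 rats per group.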

Rattus norvegicus [8] = test: (§6) Tested for average turns of rat / 1st 15 min at intraperitoneal dosage of 0.1 mg/kg; method in brief: as §5
Rattus norvegicus [9] = test: Tested for lowering of serum prolactin level in reserpinized rat after i.p. administration at dosage of 0.005 mg/kg; conditions: route intraperitoneal
Method in brief: (§7)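 Serum prolactin measured in reserpinized male rats given drug intraperitoneally; control group serum level alongside treated level; percent inhibition derived from control versus treated means; mean ± standard error for 10 rats per group; significance level (p) reported versus control.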

Rattus norvegicus [10] = test: (§8) Percentage of lesioned rats exhibiting contralateral turning after intraperitoneal dosage of 0.1 mg/kg; method in brief: as §5
Rattus norvegicus [11] = test: Control Serum prolactin level in reserpinized rat after i.p. administration at dosage of 0.005 mg/kg; conditions: route intraperitoneal; method in brief: as §7
Rattus norvegicus [12] = test: (§9) Dopaminergic activity causing prolactin inhibition in reserpinized rat after i.p. administration at dosage of 0.005 mg/kg; conditions: ip, route intraperitoneal; method in brief: as §7
Rattus norvegicus [13] = test: as §1; conditions: route intraperitoneal; method in brief: as §7; remark: listed apart in the source
Rattus norvegicus [14] = test: Percentage of lesioned rats exhibiting contralateral turning after intraperitoneal dosage of 0.05 mg/kg; method in brief: as §5
Rattus norvegicus [15] = test: Percentage of lesioned rats exhibiting contralateral turning after ip dosage of 0.05 mg/kg; conditions: route intraperitoneal; method in brief: as §5
Rattus norvegicus [16] = test: Percentage of lesioned rats exhibiting contralateral turning after ip dosage of 0.1 mg/kg; conditions: route intraperitoneal; method in brief: as §5
Rattus norvegicus [17] = test: Percentage of lesioned rats exhibiting contralateral turning after ip dosage of 1.0 mg/kg; conditions: route intraperitoneal; method in brief: as §5
Rattus norvegicus [18] = test: Dopaminergic activity causing prolactin inhibition in reserpinized rat after i.p. administration at dosage of 0.5 mg/kg; conditions: ip, route intraperitoneal
Rattus norvegicus [19] = test: Tested for lowering of serum prolactin level in reserpinized rat after i.p. administration at dosage of 0.5 mg/kg; conditions: route intraperitoneal
Rattus norvegicus [20] = test: (§10) Control Serum prolactin level in reserpinized rat after i.p. administration at dosage of 0.5 mg/kg; conditions: route intraperitoneal
Rattus norvegicus [21] = test: Tested for average turns of rat / 1st 15 min at intraperitoneal dosage of 0.02 mg/kg; method in brief: as §5
Rattus norvegicus [22] = test: tested for average turns of rat / 1st 15 min at intraperitoneal dosage of 0.1 mg/kg; method in brief: as §5
Rattus norvegicus [23] = test: Tested for lowering of serum prolactin level in reserpinized rat after i.p. administration at dosage of 0.0005 mg/kg; conditions: route intraperitoneal; method in brief: as §7
Rattus norvegicus [24] = test: Percentage of lesioned rats exhibiting contralateral turning after ip dosage of 0.02 mg/kg; conditions: route intraperitoneal; method in brief: as §5
Rattus norvegicus [25] = test: Control Serum prolactin level in reserpinized rat after i.p. administration at dosage of 0.0005 mg/kg; conditions: route intraperitoneal; method in brief: as §7
Rattus norvegicus [26] = test: Dopaminergic activity causing prolactin inhibition in reserpinized rat after i.p. administration at dosage of 0.0005 mg/kg; conditions: ip, route intraperitoneal; method in brief: as §7
Rattus norvegicus [27] = test: (§11) Dopaminergic activity causing prolactin inhibition in reserpinized rat after i.p. administration at dosage of 0.05 mg/kg; conditions: ip, route intraperitoneal
Method in brief: (§12)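 Male rats pretreated with reserpine; drug given i.p. and serum prolactin measured (ng/mL) in controls and treated groups; % inhibition relative to control; mean ± SE for 10 rats per group; significance level p reported. Method of Clemens et al.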

Rattus norvegicus [28] = test: as §3; conditions: route intraperitoneal; method in brief: as §12; remark: listed apart in the source
Rattus norvegicus [29] = test: as §9; conditions: ip, route intraperitoneal; method in brief: as §12; remark: listed apart in the source
Rattus norvegicus [30] = test: as §6; method in brief: as §2; remark: listed apart in the source
Rattus norvegicus [31] = test: Tested for average turns of rat / 1st 15 min at intraperitoneal dosage of 1.0 mg/kg; method in brief: as §5
Rattus norvegicus [32] = test: as §10; conditions: route intraperitoneal; remark: listed apart in the source
Method in brief: (§13)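 Reserpinized male rats, intraperitoneal dosing; serum prolactin of vehicle control group reported in ng/mL as mean ± standard error, 10 rats per group, for comparison with treated group.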

Rattus norvegicus [33] = test: as §8; method in brief: as §2; remark: listed apart in the source
Rattus norvegicus [34] = test: as §11; conditions: ip, route intraperitoneal; method in brief: as §7; remark: listed apart in the source
Rattus norvegicus [35] = test: Control Serum prolactin level in reserpinized rat after i.p. administration at dosage of 5 mg/kg; conditions: route intraperitoneal; method in brief: as §13
Rattus norvegicus [36] = test: as §4; conditions: ip, route intraperitoneal; method in brief: as §7; remark: listed apart in the source

Compound | Average turns (Rattus norvegicus [1]) | Exhibiting turning (Rattus norvegicus [3]) | Inhibition (Rattus norvegicus [4]) | inhibition in vivo at 0.05 mg/kg (Rattus norvegicus [5]) | inhibition in vivo at 5 mg/kg (Rattus norvegicus [6]) | Average turns (Rattus norvegicus [8]) | Exhibiting turning (Rattus norvegicus [17]) | inhibition in vivo at 0.5 mg/kg (Rattus norvegicus [18]) | further results
CN(C)C1CCc2n[nH]cc2C1.Cl.Cl (stereo not drawn) | 0 | 0% | 59.8 ng/mL | 32% | 69% |  |  |  | Inhibition (Rattus norvegicus [2]): 41 ng/mL
CCN(CC)C1CCc2c[nH]cc2C1.O=C(O)/C=C\C(=O)O (stereo not drawn) | 0 | 0% |  |  | 23% |  |  |  | 
CCCN1CCC[C@@H]2Cc3c[nH]cc3CC21.O=C(O)/C=C\C(=O)O (stereo partly drawn) | 169 | 100% | 49.5 ng/mL | 36% | 95% | 64 |  |  | Average turns (Rattus norvegicus [7]): 49; Inhibition (Rattus norvegicus [9]): 37.6 ng/mL; Exhibiting turning (Rattus norvegicus [10]): 50%; Inhibition (Rattus norvegicus [11]): 49.5 ng/mL; inhibition in vivo at 0.005 mg/kg (Rattus norvegicus [12]): 24%; Treatment (Rattus norvegicus [13]): 31.6 ng/mL; Exhibiting turning (Rattus norvegicus [14]): 33%
NC1CCc2c[nH]cc2C1 (stereo not drawn) | 0 | 0% |  |  | 24% |  |  |  | 
CCCN1CCC[C@@H]2Cc3n[nH]cc3CC21.Cl.Cl (stereo partly drawn) | 85 |  |  | 61% | 91% | 67 | 100% | 76% | Average turns (Rattus norvegicus [7]): 6; Exhibiting turning (Rattus norvegicus [15]): 67%; Exhibiting turning (Rattus norvegicus [16]): 75%
CN1CCC[C@@H]2Cc3c[nH]cc3CC21.O=C(O)/C=C\C(=O)O (stereo partly drawn) | 19 | 33% |  |  | 90% |  |  | 18% | Serum level (Rattus norvegicus [19]): 30.9 ng/mL; Concentration (Rattus norvegicus [20]): 37.7 ng/mL
Cl.Cl.NC1CCc2n[nH]cc2C1 (stereo not drawn) | 0 | 0% |  |  | 14% |  |  |  | 
CCCN1CC(CSC)C[C@@H]2c3cccc4[nH]cc(c34)CC21.COS(=O)(=O)O (stereo partly drawn) | 93 |  |  | 95% |  |  | 100% |  | Average turns (Rattus norvegicus [21]): 0; Average turns (Rattus norvegicus [7]): 60; Average turns (Rattus norvegicus [22]): 81; Inhibition (Rattus norvegicus [23]): 15.5 ng/mL; Inhibition (Rattus norvegicus [9]): 3.5 ng/mL; Exhibiting turning (Rattus norvegicus [24]): 0%; Exhibiting turning (Rattus norvegicus [15]): 100%; Exhibiting turning (Rattus norvegicus [16]): 83%; Inhibition (Rattus norvegicus [25]): 37.7 ng/mL; Inhibition (Rattus norvegicus [11]): 37.7 ng/mL; inhibition in vivo at 0.0005 mg/kg (Rattus norvegicus [26]): 59%; inhibition in vivo at 0.005 mg/kg (Rattus norvegicus [12]): 91%
CCCN(CCC)C1CCc2n[nH]cc2C1.Cl.Cl (stereo not drawn) | 90 |  |  |  | 94% | 0 | 60% | 66% | Serum level (Rattus norvegicus [19]): 10.6 ng/mL; Exhibiting turning (Rattus norvegicus [16]): 0%; Concentration (Rattus norvegicus [20]): 31.2 ng/mL; inhibition in vivo at 0.05 mg/kg (Rattus norvegicus [27]): 1%; Control (Rattus norvegicus [28]): 31.2 ng/mL; Treatment (Rattus norvegicus [13]): 30.8 ng/mL
CCCN1CC(CO)C[C@@H]2Cc3c[nH]cc3CC21 (stereo partly drawn) | 109 | 100% |  | 17% |  | 8 |  |  | Exhibiting turning (Rattus norvegicus [10]): 67%
CCCN1CC(CSC)C[C@@H]2Cc3n[nH]cc3CC21.Cl.Cl (stereo partly drawn) | 81 |  |  | 89% |  | 65 | 100% |  | Average turns (Rattus norvegicus [7]): 80; Inhibition (Rattus norvegicus [23]): 31.5 ng/mL; Inhibition (Rattus norvegicus [9]): 19.3 ng/mL; Exhibiting turning (Rattus norvegicus [15]): 67%; Exhibiting turning (Rattus norvegicus [16]): 50%; Inhibition (Rattus norvegicus [25]): 44.9 ng/mL; Inhibition (Rattus norvegicus [11]): 44.9 ng/mL; inhibition in vivo at 0.0005 mg/kg (Rattus norvegicus [26]): 30%; inhibition in vivo at 0.005 mg/kg (Rattus norvegicus [29]): 57%
CCCN(CCC)C1Cc2cccc3[nH]cc(c23)C1.O=C(O)C(=O)O (stereo not drawn) |  | 60% | 46.1 ng/mL | 0% | 95% |  |  | 59% | Average turns (Rattus norvegicus [30]): 73; Average turns (Rattus norvegicus [31]): 113; Control level (Rattus norvegicus [32]): 46.1 ng/mL; Exhibiting turning (Rattus norvegicus [33]): 40%; Inhibition (Rattus norvegicus [2]): 46.2 ng/mL; Serum level (Rattus norvegicus [19]): 18.9 ng/mL
C=CCN1CCC[C@@H]2Cc3n[nH]cc3CC21.Cl.Cl (stereo partly drawn) | 165 |  |  |  |  | 0 | 100% |  | Exhibiting turning (Rattus norvegicus [16]): 0%; inhibition in vivo at 0.05 mg/kg (Rattus norvegicus [34]): 31%
CCCN(CCC)C1CCc2c[nH]nc2C1 (stereo not drawn) | 114 | 100% |  | 31% |  |  |  |  | Average turns (Rattus norvegicus [30]): 0; Exhibiting turning (Rattus norvegicus [33]): 0%
CCCN(CCC)C1CCc2c[nH]cc2C1.O=C(O)/C=C\C(=O)O (stereo not drawn) | 52 | 40% | 59.8 ng/mL | 20% | 93% |  |  | 40% | Average turns (Rattus norvegicus [30]): 0; Exhibiting turning (Rattus norvegicus [33]): 0%; Inhibition (Rattus norvegicus [2]): 47.6 ng/mL; Serum level (Rattus norvegicus [19]): 36.1 ng/mL; Concentration (Rattus norvegicus [20]): 59.8 ng/mL
CN1CCC[C@@H]2Cc3n[nH]cc3CC21.Cl.Cl (stereo partly drawn) | 0 |  | 31.7 ng/mL | 2% | 84% |  | 0% | 42% | Inhibition (Rattus norvegicus [2]): 31.1 ng/mL; Serum level (Rattus norvegicus [19]): 18.5 ng/mL; Concentration (Rattus norvegicus [20]): 31.7 ng/mL
O=C(O)/C=C\C(=O)O.c1[nH]cc2c1CC1NCCC[C@@H]1C2 (stereo partly drawn) | 0 |  |  |  |  |  | 0% |  | Inhibition (Rattus norvegicus [35]): 43.4 ng/mL; inhibition in vivo at 5 mg/kg (Rattus norvegicus [36]): 26%
Cl.Cl.c1[nH]nc2c1CC1NCCC[C@@H]1C2 (stereo partly drawn) | 0 |  |  |  | 20% |  | 0% |  | 
CN(C)C1Cc2cccc3[nH]cc(c23)C1.O=C(O)C(=O)O (stereo not drawn) |  | 75% | 36.4 ng/mL | 45% | 91% | 0 |  |  | Average turns (Rattus norvegicus [31]): 69; Inhibition (Rattus norvegicus [2]): 19.9 ng/mL; Exhibiting turning (Rattus norvegicus [10]): 0%

Reference: ChEMBL document CHEMBL1121430, “Bicyclic and tricyclic ergoline partial structures. Rigid 3-(2-aminoethyl)pyrroles and 3- and 4-(2-aminoethyl)pyrazoles as dopamine agonists” (1980)
